Results on 41 compounds are retold here after ChEMBL document CHEMBL1152935, “Synthesis and structure-activity relationships of radicicol derivatives and WNT-5A expression inhibitory activity” (Bioorg Med Chem, 2009).

Usually IC50 stands for the point on the concentration scale where inhibition reaches its midpoint.

A short description of data set [1]: Inhibition of WNT5A mRNA expression in human dermal papilla cells after 24 hrs by quantigene assay. The format is functional, cell-based. The procedure, abridged:
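Human dermal papilla cells (gift, fifth subculture) in MEM with 12% FBS, seeded at 1 × 10⁴ cells/well, cultured overnight, then exposed 24 h to compounds or no-compound medium. WNT-5A mRNA quantified by branched-DNA QuantiGene: lysates on capture plate, WNT-5A probes 53 °C 20 h, amplifier then alkaline phosphatase probe each 46 °C 1 h, Lumi-Phos Plus 46 °C 30 min, luminescence read. IC50 reported.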

Data set [2] in a line: Cytotoxicity against human dermal papilla cells by Alamar blue assay. The following applies: read-out: TC50 (the source's name). The format is cell-based. The procedure, abridged:
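Dermal papilla cells seeded at 5 × 10³ cells/well, grown 16 h in MEM with 12% FBS, then given medium with or without test compounds for 24 h. Medium swapped for one containing 10% Alamar Blue and cells cultured 4 h more; fluorescence read at Ex 544 nm/Em 590 nm. TC50 reported.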
Background: Resazurin is reduced to fluorescent resorufin, in cell work by metabolically active cells.

Data set [3] is described as follows: Inhibition of HSP90.

Where only a bound is given, the exact number is not on record here.

In data set [1] (Homo sapiens, 24 h), `C[C@@H]1C[C@H]2O[C@@H]2CCCC[C@H](O)Cc2c(Cl)c(O)cc(O)c2C(=O)O1` yielded an IC50 of 5.89 µM. Further, the CC50 in data set [2] is greater than 100 µM. In the case of `C[C@@H]1C[C@H]2O[C@@H]2CC/C=C/[C@@H](O)Cc2c(Cl)c(O)cc(O)c2C(=O)O1`, the 50% inhibitory concentration (IC50) in data set [1] (Homo sapiens, 24 h) is greater than 100 µM. Also, the CC50 in data set [2] was greater than 100 µM. In data set [1] (Homo sapiens, 24 h), `C[C@@H]1C[C@H]2O[C@@H]2C/C=C/C[C@@H](O)Cc2c(Cl)c(O)cc(O)c2C(=O)O1` displayed an IC50 greater than 50 µM. With `C[C@@H]1C[C@H]2O[C@@H]2CC/C=C/[C@H](O)Cc2c(Cl)c(O)cc(O)c2C(=O)O1`, in data set [1] (Homo sapiens, 24 h), the IC50 is 1.89 µM. For the same compound, in data set [2], the CC50 is greater than 100 µM.

Regarding `C[C@@H]1C[C@H]2O[C@@H]2CCCC[C@@H](O)Cc2c(Cl)c(O)cc(O)c2C(=O)O1`, the IC50 in data set [1] (Homo sapiens, 24 h) was greater than 100 µM. In addition, in data set [2], the CC50 is greater than 100 µM. For `C[C@@H]1C[C@H]2O[C@@H]2C/C=C/C[C@H](O)Cc2c(Cl)c(O)cc(O)c2C(=O)O1`, the half-inhibitory concentration (IC50) in data set [1] (Homo sapiens, 24 h) was greater than 50 µM. Still for that read-out and setting: for `C[C@@H]1C/C=C/CC/C=C/[C@H](O)Cc2cc(O)cc(O)c2C(=O)O1` the value was greater than 50 µM. `CC(=O)S[C@@H]1/C=C\CC(=O)Cc2c(Cl)c(O)cc(O)c2C(=O)O[C@H](C)C[C@H]2O[C@@H]21` displayed an IC50 in data set [1] (Homo sapiens, 24 h) of 0.5 µM. The CC50 in data set [2] was greater than 100 µM. For the compound `COc1cc(O)c2c(c1Cl)C[C@@H](O)/C=C/CC[C@H]1O[C@@H]1C[C@@H](C)OC2=O`, the IC50 in data set [1] (Homo sapiens, 24 h) was greater than 100 µM. `C[C@@H]1C[C@H]2O[C@@H]2/C=C\C=C\[C@H](O)Cc2c(Cl)c(O)cc(O)c2C(=O)O1`: in data set [1] (Homo sapiens, 24 h), the IC50 worked out at 2.07 µM. Also, the CC50 in data set [2] was greater than 100 µM. Consider `C[C@@H]1C[C@@H](O)CC/C=C/CC(=O)Cc2c(Cl)c(O)cc(O)c2C(=O)O1`, for which the IC50 in data set [1] (Homo sapiens, 24 h) was greater than 50 µM. Regarding `C[C@@H]1C[C@@H](O)CCCCCC(=O)Cc2c(Cl)c(O)cc(O)c2C(=O)O1`, the IC50 in data set [1] (Homo sapiens, 24 h) was greater than 50 µM. The same measure, in the same setting: for `C[C@@H]1CC(O)C2C=CC(CC(=O)Cc3c(Cl)c(O)cc(O)c3C(=O)O1)O2` (stereo partly drawn) the value was greater than 50 µM. Regarding `C[C@@H]1C[C@H]2O[C@@H]2C/C=C/CC(=O)Cc2c(Cl)c(O)cc(O)c2C(=O)O1`, the 50% inhibitory concentration (IC50) in data set [1] (Homo sapiens, 24 h) came to 7.69 µM. The CC50 in data set [2] was greater than 100 µM. In data set [1] (Homo sapiens, 24 h), `CO/N=C1/C=C/C=C\[C@H]2O[C@@H]2C[C@@H](C)OC(=O)c2c(O)cc(O)c(Cl)c2C1` yielded a half-maximal inhibitory concentration (IC50) of 1.22 µM. Moreover, in data set [2], the CC50 is greater than 100 µM. For `C[C@@H]1C[C@H]2O[C@@H]2CC/C=C/[C@H](O)Cc2cc(O)cc(O)c2C(=O)O1`, in data set [1] (Homo sapiens, 24 h), the IC50 worked out at 13.2 µM. Further, in data set [2], the CC50 was greater than 100 µM. For `C[C@@H]1C[C@H]2O[C@@H]2C(Sc2ccccc2)/C=C\CC(=O)Cc2c(Cl)c(O)cc(O)c2C(=O)O1` (stereo partly drawn) the same measures were 0.27 µM and greater than 50 µM. For `COc1cc(OC)c2c(c1Cl)C[C@@H](O)/C=C/CC[C@H]1O[C@@H]1C[C@@H](C)OC2=O`, the IC50 in data set [1] (Homo sapiens, 24 h) was greater than 100 µM. The compound `CC(=O)Oc1cc(OC(C)=O)c2c(c1Cl)CC(OC(C)=O)/C=C/CC[C@H]1O[C@@H]1C[C@@H](C)OC2=O` (stereo partly drawn) showed an IC50 in data set [1] (Homo sapiens, 24 h) greater than 100 µM. The compound `C[C@@H]1C[C@H]2O[C@@H]2[C@H](Sc2ccccc2)CCCC(=O)Cc2c(Cl)c(O)cc(O)c2C(=O)O1` yielded an IC50 in data set [1] (Homo sapiens, 24 h) greater than 50 µM. For the same compound, the CC50 in data set [2] is greater than 50 µM. `C[C@@H]1CCCCCCCC(=O)Cc2cc(O)cc(O)c2C(=O)O1`: the half-inhibitory concentration (IC50) in data set [1] (Homo sapiens, 24 h) is greater than 50 µM. Turning to `C[C@@H]1C[C@@H](O)[C@@H](O)/C=C\C=C\C(=O)Cc2c(Cl)c(O)cc(O)c2C(=O)O1`, in data set [1] (Homo sapiens, 24 h), the IC50 is greater than 50 µM. `C[C@@H]1C[C@H]2O[C@@H]2\C=C/C=C/C(=N\OCc2ccccc2)Cc2c(Cl)c(O)cc(O)c2C(=O)O1` registered an IC50 in data set [1] (Homo sapiens, 24 h) of 0.51 µM. The CC50 in data set [2] is 65.6 µM. As to `C[C@@H]1C/C=C/CC/C=C/[C@@H](O)Cc2cc(O)cc(O)c2C(=O)O1`, the half-maximal inhibitory concentration (IC50) in data set [1] (Homo sapiens, 24 h) is greater than 50 µM. `CO\N=C1/C=C/C=C\[C@H]2O[C@@H]2C[C@@H](C)OC(=O)c2c(O)cc(O)c(Cl)c2C1` registered an IC50 in data set [1] (Homo sapiens, 24 h) of 0.15 µM. The CC50 in data set [2] is greater than 100 µM.

On to `C[C@@H]1C[C@H]2S[C@@H]2/C=C\C=C\C(=O)Cc2c(Cl)c(O)cc(O)c2C(=O)O1`, for which inhibition in data set [1] (Homo sapiens, 24 h) was half-maximal at 9.13 µM (IC50). Also, the CC50 in data set [2] is 28.2 µM. `C[C@@H]1C[C@H]2O[C@@H]2\C=C/C=C/C(=N/OCc2ccccc2)Cc2c(Cl)c(O)cc(O)c2C(=O)O1` gave a half-inhibitory concentration (IC50) in data set [1] (Homo sapiens, 24 h) of 0.06 µM. Besides, the CC50 in data set [2] turned out to be 42.1 µM. In data set [1] (Homo sapiens, 24 h), `C[C@@H]1C[C@@H](O)C/C=C\CCC(=O)Cc2c(Cl)c(O)cc(O)c2C(=O)O1` yielded an IC50 greater than 50 µM. As to `C[C@@H]1C[C@H]2OC(=O)O[C@H]2/C=C\C=C\C(=O)Cc2c(Cl)c(O)cc(O)c2C(=O)O1`, it took 15.7 µM to reach half-maximal inhibition in data set [1] (Homo sapiens, 24 h) (IC50). In data set [2], the CC50 came to 28.1 µM.

In turn, `CC(=O)S[C@@H]1/C=C/CC(=O)Cc2c(Cl)c(O)cc(O)c2C(=O)O[C@H](C)C[C@H]2O[C@@H]21` displayed an IC50 in data set [1] (Homo sapiens, 24 h) of 2.34 µM. Also, in data set [2], the CC50 is greater than 100 µM. In data set [1], `C[C@@H]1C[C@@H](O)[C@H](Cl)/C=C\C=C\C(=O)Cc2c(Cl)c(O)cc(O)c2C(=O)O1` displayed a half-inhibitory concentration (IC50) greater than 50 µM. On to `C[C@@H]1C[C@H]2O[C@@H]2\C=C/C=C/C(=N\O)Cc2c(Cl)c(O)cc(O)c2C(=O)O1`, for which half-maximal inhibition in data set [1] (Homo sapiens, 24 h) (IC50) required 0.26 µM. Moreover, in data set [2], the CC50 was determined as 89.5 µM. `C[C@@H]1C[C@@H](O)C(Cl)/C=C\C=C\C(=O)Cc2c(Cl)c(O)cc(O)c2C(=O)O1` (single isomer, unassigned): in data set [1], inhibition was half-maximal at 13.3 µM (IC50). Further, the CC50 in data set [2] stood at 42 µM. In turn, `COc1cc(OC)c2c(c1Cl)CC(=O)/C=C/C=C\[C@H]1O[C@@H]1C[C@@H](C)OC2=O` [DIMETHYL RADICICOL] displayed a concentration for half-maximal inhibition (IC50) in data set [1] (Homo sapiens, 24 h) of 3.76 µM. In addition, the CC50 in data set [2] turned out to be 8.4 µM.

The compound `C[C@@H]1C[C@H]2O[C@@H]2CC/C=C/C(=O)Cc2cc(O)cc(O)c2C(=O)O1` [MONOCILLIN III] showed a half-inhibitory concentration (IC50) in data set [1] (Homo sapiens, 24 h) of 9.43 µM. Besides, the CC50 in data set [2] was 28.9 µM. On to `C[C@@H]1C[C@H]2O[C@@H]2/C=C\C=C\C(=O)Cc2cc(O)cc(O)c2C(=O)O1` [MONOCILLIN I], for which the concentration for half-maximal inhibition (IC50) in data set [1] (Homo sapiens, 24 h) turned out to be 1.93 µM. In addition, in data set [2], the CC50 amounted to 2.9 µM. In the case of `C[C@H]1C[C@H]2O[C@@H]2CC/C=C/C(=O)Cc2c(Cl)c(O)cc(O)c2C(=O)O1` [POCHONIN A], the IC50 was found to be 2.64 µM in data set [1] (Homo sapiens, 24 h) and 0.09 µM in data set [3]. In addition, in data set [2], the CC50 turned out to be 57.3 µM. On to `CC(=O)Oc1cc(OC(C)=O)c2c(c1Cl)CC(=O)/C=C/C=C\[C@H]1O[C@@H]1C[C@@H](C)OC2=O` [RADICICOL DIACETATE], for which the half-maximal inhibitory concentration (IC50) in data set [1] (Homo sapiens, 24 h) was determined as 0.3 µM. The CC50 in data set [2] is 29.1 µM. As to `C[C@@H]1C[C@H]2O[C@@H]2/C=C\C=C\C(=O)Cc2c(Cl)c(O)cc(O)c2C(=O)O1` [RADICICOL], the IC50 in data set [1] (Homo sapiens, 24 h) is 0.19 µM. The CC50 in data set [2] came out at 15.3 µM. In data set [1] (Homo sapiens, 24 h), `C[C@@H]1C[C@H]2O[C@@H]2CCCCC(=O)Cc2cc(O)cc(O)c2C(=O)O1` [TETRAHYDROMONOCILLIN I] showed an IC50 of 15 µM. Consider `C[C@@H]1C[C@H]2O[C@@H]2CCCCC(=O)Cc2c(Cl)c(O)cc(O)c2C(=O)O1` [TETRAHYDRORADICICOL], for which the midpoint of inhibition in data set [1] (Homo sapiens, 24 h), the IC50, lay at 2.24 µM. In addition, in data set [2], the CC50 is greater than 100 µM.
